# ChEMBL document CHEMBL4765248, “Design, synthesis, biological evaluation and molecular docking study of novel thieno[3,2-d]pyrimidine derivatives as potent FAK inhibitors” (Eur J Med Chem, 2020)
# System: U-87 MG
# Assay: Antiproliferative activity against human U-87MG cells assessed as inhibition of cell growth measured after 72 hrs by MTT assay
# Format: functional, cell-based, U-87MG ATCC
# Conditions: not given
# Method in brief: (§1)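 Cells were seeded at 4000–5000/well and held 24 h at 37 °C in 5% CO2. Compounds were added at the indicated final concentrations and incubated 72 h. MTT was added (5 mg/mL in PBS, stated as final) for 4 h at 37 °C. Formazan was dissolved in DMSO and absorbance read at 490 nm. The 50% growth-inhibitory concentration is the mean of three independent experiments ± SE.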
row,SMILES,IC50 [µM]
1,COc1ccccc1-c1csc2cnc(Nc3ccc(C(=O)NC4CCNCC4)cc3F)nc12,2.37
2,CCOP(=O)(Cc1ccc(Nc2ncc3scc(-c4ccccc4OC)c3n2)cc1)NC (centres undefined),1.3
3,COc1ccccc1-c1csc2cnc(Nc3ccc(C(=O)NC4CCNCC4)cc3C)nc12,0.25
4,COc1cc(C(=O)NC2CCNCC2)c(F)cc1Nc1ncc2scc(-c3ccccc3OC)c2n1,3.59
5,COc1ccccc1-c1csc2cnc(Nc3ccc(NC(=O)[C@H]4CCCNC4)cc3)nc12,0.3
6,COc1ccccc1-c1csc2cnc(Nc3ccc(NC(=O)C4CCNCC4)cc3)nc12,1.06
7,CCOP(=O)(Cc1ccc(Nc2ncc3scc(-c4ccccc4OC)c3n2)cc1)OCC,1.3
8,COc1ccccc1-c1csc2cnc(Nc3cc(F)c(C(=O)NC4CCNCC4)cc3F)nc12,1.48
9,COc1ccccc1-c1csc2cnc(Nc3ccc(CP(=O)(OC)OC)cc3)nc12,1.71
10,COc1cc(C(=O)NC2CCNCC2)ccc1Nc1ncc2scc(-c3ccccc3OC)c2n1,6.4
11,COc1ccccc1-c1csc2cnc(Nc3ccc(C(=O)NC4CCNCC4)cc3)nc12,0.65
12,CCOP(=O)(Cc1ccc(Nc2ncc3scc(-c4ccccc4OC)c3n2)cc1)N1CCOCC1 (centres undefined),1.22
13,CCOP(=O)(OCC)C(O)c1ccc(Nc2ncc3scc(-c4ccccc4OC)c3n2)cc1 (centres undefined),1.95
14,CNC(=O)c1ccccc1Nc1nc(Nc2ccc(N3CCOCC3)cc2OC)ncc1Cl,1.67
15,COc1ccccc1-c1csc2cnc(Nc3ccc(NC(=O)CN)cc3)nc12,0.21
16,CCOc1cc(C(=O)NC2CCNCC2)ccc1Nc1ncc2scc(-c3ccccc3OC)c2n1,2.03
17,CNC(=O)c1ccc(Nc2ncc3scc(-c4ccccc4OC)c3n2)cc1,0.71
18,COc1ccccc1-c1csc2cnc(Nc3ccc(C(=O)NC4CCNCC4)c(C)c3)nc12,0.46
19,COc1ccccc1-c1csc2cnc(Nc3ccc(C(=O)NC4CCNCC4)cc3C(F)(F)F)nc12,2.09
20,COc1ccccc1-c1csc2cnc(Nc3ccc(NC(=O)[C@@H]4CCCNC4)cc3)nc12,0.36

# System: A549
# Assay: Antiproliferative activity against human A549 cells assessed as inhibition of cell growth measured after 72 hrs by MTT assay
# Format: functional, cell-based
# Conditions: A549, 72 h
# Method in brief: as §1
row,SMILES,IC50 [µM]
1,COc1ccccc1-c1csc2cnc(Nc3ccc(C(=O)NCC4CCNCC4)c(F)c3)nc12,3.41
2,COc1ccccc1-c1csc2cnc(Nc3ccc(C(=O)NC4CCNCC4)cc3F)nc12,2.75
3,CCOP(=O)(Cc1ccc(Nc2ncc3scc(-c4ccccc4OC)c3n2)cc1)NC (centres undefined),1.73
4,COc1ccccc1-c1csc2cnc(Nc3ccc(C(=O)NC4CCNCC4)cc3C)nc12,3.42
5,COc1cc(C(=O)NC2CCNCC2)c(F)cc1Nc1ncc2scc(-c3ccccc3OC)c2n1,1.9
6,COc1ccccc1-c1csc2cnc(Nc3ccc(C(=O)NC[C@@H]4CCCNC4)c(F)c3)nc12,5.05
7,COc1ccccc1-c1csc2cnc(Nc3ccc(C(=O)N[C@H]4CCNC4)c(F)c3)nc12,0.87
8,COc1ccccc1-c1csc2cnc(Nc3ccc(NC(=O)[C@H]4CCCNC4)cc3)nc12,0.5
9,COc1ccccc1-c1csc2cnc(Nc3ccc(NC(=O)C4CCNCC4)cc3)nc12,0.45
10,CCOP(=O)(Cc1ccc(Nc2ncc3scc(-c4ccccc4OC)c3n2)cc1)OCC,0.96
11,COc1ccccc1-c1csc2cnc(Nc3ccc(C(=O)N[C@@H]4CCNC4)c(F)c3)nc12,0.43
12,COc1ccccc1-c1csc2cnc(Nc3ccc(C(=O)NC4CCOCC4)c(F)c3)nc12,5.71
13,COc1ccccc1-c1csc2cnc(Nc3cc(F)c(C(=O)NC4CCNCC4)cc3F)nc12,5.39
14,COc1ccccc1-c1csc2cnc(Nc3ccc(CP(=O)(OC)OC)cc3)nc12,1.8
15,COc1cc(C(=O)NC2CCNCC2)ccc1Nc1ncc2scc(-c3ccccc3OC)c2n1,2.88
16,COc1ccccc1-c1csc2cnc(Nc3ccc(C(=O)NC4CCNCC4)cc3)nc12,0.36
17,COc1ccccc1-c1csc2cnc(Nc3ccc(C(=O)NC[C@H]4CCCNC4)c(F)c3)nc12,4.45
18,CCOP(=O)(Cc1ccc(Nc2ncc3scc(-c4ccccc4OC)c3n2)cc1)N1CCOCC1 (centres undefined),0.85
19,CCOP(=O)(OCC)C(O)c1ccc(Nc2ncc3scc(-c4ccccc4OC)c3n2)cc1 (centres undefined),0.35
20,COc1ccccc1-c1csc2cnc(Nc3ccc(C(=O)NC4CCN(C)CC4)c(F)c3)nc12,0.66
21,CNC(=O)c1ccccc1Nc1nc(Nc2ccc(N3CCOCC3)cc2OC)ncc1Cl,1.16
22,COc1ccccc1-c1csc2cnc(Nc3ccc(NC(=O)CN)cc3)nc12,1.95
23,CCOc1cc(C(=O)NC2CCNCC2)ccc1Nc1ncc2scc(-c3ccccc3OC)c2n1,5.77
24,CNC(=O)c1ccc(Nc2ncc3scc(-c4ccccc4OC)c3n2)cc1,0.31
25,COc1ccccc1-c1csc2cnc(Nc3ccc(C(=O)NC4CCNCC4)c(C)c3)nc12,0.87
26,COc1ccccc1-c1csc2cnc(Nc3ccc(C(=O)NC4CCNCC4)cc3C(F)(F)F)nc12,4.11
27,COc1ccccc1-c1csc2cnc(Nc3ccc(NC(=O)[C@@H]4CCCNC4)cc3)nc12,0.41

# System: HK-2
# Assay: Cytotoxicity against human HK2 cells assessed as inhibition of cell proliferation measured after 72 hrs by MTT assay
# Format: cell-based
# Conditions: HK-2, 72 h
# Method in brief: as §1
row,SMILES,IC50 [µM]
1,COc1cc(C(=O)NC2CCNCC2)c(F)cc1Nc1ncc2scc(-c3ccccc3OC)c2n1,0.78
2,COc1ccccc1-c1csc2cnc(Nc3ccc(NC(=O)[C@H]4CCCNC4)cc3)nc12,4.89
3,COc1ccccc1-c1csc2cnc(Nc3ccc(NC(=O)C4CCNCC4)cc3)nc12,11.7
4,COc1cc(C(=O)NC2CCNCC2)ccc1Nc1ncc2scc(-c3ccccc3OC)c2n1,12.2
5,COc1ccccc1-c1csc2cnc(Nc3ccc(C(=O)NC4CCNCC4)cc3)nc12,11.4
6,CNC(=O)c1ccc(Nc2ncc3scc(-c4ccccc4OC)c3n2)cc1,0.71
7,COc1ccccc1-c1csc2cnc(Nc3ccc(C(=O)NC4CCNCC4)c(C)c3)nc12,4.45

# System: MDA-MB-231
# Assay: Antiproliferative activity against human MDA-MB-231 cells assessed as inhibition of cell growth measured after 72 hrs by MTT assay
# Format: functional, cell-based
# Conditions: MDA-MB-231, 72 h
# Method in brief: as §1
row,SMILES,IC50 [µM]
1,COc1ccccc1-c1csc2cnc(Nc3ccc(C(=O)NCC4CCNCC4)c(F)c3)nc12,1.53
2,COc1ccccc1-c1csc2cnc(Nc3ccc(C(=O)NC4CCNCC4)cc3F)nc12,1.61
3,CCOP(=O)(Cc1ccc(Nc2ncc3scc(-c4ccccc4OC)c3n2)cc1)NC (centres undefined),1.21
4,COc1ccccc1-c1csc2cnc(Nc3ccc(C(=O)NC4CCNCC4)cc3C)nc12,3.24
5,COc1cc(C(=O)NC2CCNCC2)c(F)cc1Nc1ncc2scc(-c3ccccc3OC)c2n1,1.16
6,COc1ccccc1-c1csc2cnc(Nc3ccc(C(=O)NC[C@@H]4CCCNC4)c(F)c3)nc12,2.89
7,COc1ccccc1-c1csc2cnc(Nc3ccc(C(=O)N[C@H]4CCNC4)c(F)c3)nc12,0.56
8,COc1ccccc1-c1csc2cnc(Nc3ccc(NC(=O)[C@H]4CCCNC4)cc3)nc12,0.44
9,COc1ccccc1-c1csc2cnc(Nc3ccc(NC(=O)C4CCNCC4)cc3)nc12,1.05
10,CCOP(=O)(Cc1ccc(Nc2ncc3scc(-c4ccccc4OC)c3n2)cc1)OCC,4.94
11,COc1ccccc1-c1csc2cnc(Nc3ccc(C(=O)N[C@@H]4CCNC4)c(F)c3)nc12,0.26
12,COc1ccccc1-c1csc2cnc(Nc3ccc(C(=O)NC4CCOCC4)c(F)c3)nc12,5.35
13,COc1ccccc1-c1csc2cnc(Nc3cc(F)c(C(=O)NC4CCNCC4)cc3F)nc12,2.57
14,COc1ccccc1-c1csc2cnc(Nc3ccc(CP(=O)(OC)OC)cc3)nc12,7.81
15,COc1cc(C(=O)NC2CCNCC2)ccc1Nc1ncc2scc(-c3ccccc3OC)c2n1,2.24
16,COc1ccccc1-c1csc2cnc(Nc3ccc(C(=O)NC4CCNCC4)cc3)nc12,0.11
17,COc1ccccc1-c1csc2cnc(Nc3ccc(C(=O)NC[C@H]4CCCNC4)c(F)c3)nc12,8.62
18,CCOP(=O)(Cc1ccc(Nc2ncc3scc(-c4ccccc4OC)c3n2)cc1)N1CCOCC1 (centres undefined),8.35
19,CCOP(=O)(OCC)C(O)c1ccc(Nc2ncc3scc(-c4ccccc4OC)c3n2)cc1 (centres undefined),2.64
20,COc1ccccc1-c1csc2cnc(Nc3ccc(C(=O)NC4CCN(C)CC4)c(F)c3)nc12,0.35
21,CNC(=O)c1ccccc1Nc1nc(Nc2ccc(N3CCOCC3)cc2OC)ncc1Cl,4.06
22,COc1ccccc1-c1csc2cnc(Nc3ccc(NC(=O)CN)cc3)nc12,2.77
23,CCOc1cc(C(=O)NC2CCNCC2)ccc1Nc1ncc2scc(-c3ccccc3OC)c2n1,4.39
24,CNC(=O)c1ccc(Nc2ncc3scc(-c4ccccc4OC)c3n2)cc1,2.12
25,COc1ccccc1-c1csc2cnc(Nc3ccc(C(=O)NC4CCNCC4)c(C)c3)nc12,0.24
26,COc1ccccc1-c1csc2cnc(Nc3ccc(C(=O)NC4CCNCC4)cc3C(F)(F)F)nc12,2.75
27,COc1ccccc1-c1csc2cnc(Nc3ccc(NC(=O)[C@@H]4CCCNC4)cc3)nc12,0.41

# Molecular target: Focal adhesion kinase 1 (Homo sapiens, UniProt Q05397)
# Assay: Inhibition of N-terminal GST-fused human truncated FAK (376 to 1052 residues) expressed in baculovirus expression system using tyrosine kinase peptide as substrate measured after 50 mins in presence of ATP by homogenous time resolved flourescence assay
# Conditions: not given
# Focal adhesion kinase 1, sequence (Q05397 whole entry, the tested form may be a part): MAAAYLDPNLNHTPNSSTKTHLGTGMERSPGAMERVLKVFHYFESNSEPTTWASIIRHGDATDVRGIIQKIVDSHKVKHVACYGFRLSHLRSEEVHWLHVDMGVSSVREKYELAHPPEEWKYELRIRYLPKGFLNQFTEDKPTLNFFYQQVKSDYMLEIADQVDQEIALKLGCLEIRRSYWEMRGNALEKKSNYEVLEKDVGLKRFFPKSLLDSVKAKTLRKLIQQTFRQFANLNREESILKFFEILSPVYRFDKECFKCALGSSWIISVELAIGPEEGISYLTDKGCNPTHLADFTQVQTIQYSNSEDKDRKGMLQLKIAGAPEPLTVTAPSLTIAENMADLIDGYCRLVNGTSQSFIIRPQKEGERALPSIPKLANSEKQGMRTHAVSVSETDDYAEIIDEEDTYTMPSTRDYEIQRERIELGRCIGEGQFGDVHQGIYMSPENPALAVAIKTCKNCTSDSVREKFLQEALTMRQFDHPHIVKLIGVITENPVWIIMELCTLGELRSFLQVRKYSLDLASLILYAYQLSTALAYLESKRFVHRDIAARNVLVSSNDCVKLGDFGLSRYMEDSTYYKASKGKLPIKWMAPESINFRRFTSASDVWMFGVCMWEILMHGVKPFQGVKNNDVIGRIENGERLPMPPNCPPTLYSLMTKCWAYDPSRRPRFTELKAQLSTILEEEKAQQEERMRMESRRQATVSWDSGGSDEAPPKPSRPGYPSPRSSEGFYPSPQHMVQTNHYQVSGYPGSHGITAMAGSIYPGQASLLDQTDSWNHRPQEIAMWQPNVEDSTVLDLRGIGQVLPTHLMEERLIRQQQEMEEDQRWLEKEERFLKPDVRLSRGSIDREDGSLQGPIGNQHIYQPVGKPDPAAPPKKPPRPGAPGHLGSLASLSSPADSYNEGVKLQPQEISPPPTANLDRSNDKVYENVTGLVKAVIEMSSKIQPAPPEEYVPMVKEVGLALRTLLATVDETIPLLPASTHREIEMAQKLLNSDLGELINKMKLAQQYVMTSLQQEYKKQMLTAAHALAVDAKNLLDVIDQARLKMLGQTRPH
row,SMILES,IC50 [µM]
1,COc1ccccc1-c1csc2cnc(Nc3ccc(C(=O)NCC4CCNCC4)c(F)c3)nc12,0.12
2,COc1ccccc1-c1csc2cnc(Nc3ccc(C(=O)NC4CCNCC4)cc3F)nc12,0.0483
3,CCOP(=O)(Cc1ccc(Nc2ncc3scc(-c4ccccc4OC)c3n2)cc1)NC (centres undefined),0.184
4,COP(=O)(Cc1ccc(Nc2ncc3scc(-c4cccc(N(C)S(C)(=O)=O)c4)c3n2)cc1)OC,0.638
5,COc1ccccc1-c1csc2cnc(Nc3ccc(C(=O)NC4CCNCC4)cc3C)nc12,0.0265
6,COc1cc(C(=O)NC2CCNCC2)c(F)cc1Nc1ncc2scc(-c3ccccc3OC)c2n1,0.0382
7,COc1ccccc1-c1csc2cnc(Nc3ccc(C(=O)NC[C@@H]4CCCNC4)c(F)c3)nc12,0.111
8,COc1ccccc1-c1csc2cnc(Nc3ccc(C(=O)N[C@H]4CCNC4)c(F)c3)nc12,0.132
9,COc1ccccc1-c1csc2cnc(Nc3ccc(NC(=O)[C@H]4CCCNC4)cc3)nc12,0.167
10,COc1ccccc1-c1csc2cnc(Nc3ccc(NC(=O)C4CCNCC4)cc3)nc12,0.0577
11,CCOP(=O)(Cc1ccc(Nc2ncc3scc(-c4ccccc4OC)c3n2)cc1)OCC,0.157
12,COc1ccccc1-c1csc2cnc(Nc3ccc(C(=O)N[C@@H]4CCNC4)c(F)c3)nc12,0.0713
13,COc1ccccc1-c1csc2cnc(Nc3ccc(C(=O)NC4CCOCC4)c(F)c3)nc12,0.118
14,COP(=O)(Cc1ccc(Nc2ncc3scc(-c4cccc(NC(C)=O)c4)c3n2)cc1)OC,0.377
15,COc1ccccc1-c1csc2cnc(Nc3cc(F)c(C(=O)NC4CCNCC4)cc3F)nc12,0.0242
16,COc1ccccc1-c1csc2cnc(Nc3ccc(CP(=O)(OC)OC)cc3)nc12,0.134
17,COc1cc(C(=O)NC2CCNCC2)ccc1Nc1ncc2scc(-c3ccccc3OC)c2n1,0.0272

row,SMILES,IC50 [µM]
1,COc1ccccc1-c1csc2cnc(Nc3ccc(C(=O)NC4CCNCC4)cc3)nc12,0.0388
2,COc1ccccc1-c1csc2cnc(Nc3ccc(C(=O)NC[C@H]4CCCNC4)c(F)c3)nc12,0.149
3,CCOP(=O)(Cc1ccc(Nc2ncc3scc(-c4ccccc4OC)c3n2)cc1)N1CCOCC1 (centres undefined),0.351
4,CCOP(=O)(OCC)C(O)c1ccc(Nc2ncc3scc(-c4ccccc4OC)c3n2)cc1 (centres undefined),0.321
5,COc1ccccc1-c1csc2cnc(Nc3ccc(C(=O)NC4CCN(C)CC4)c(F)c3)nc12,0.0478
6,COc1ccc(-c2csc3cnc(Nc4ccc(CP(=O)(OC)OC)cc4)nc23)cc1,1.06
7,COc1ccccc1-c1csc2cnc(Nc3ccc(NC(=O)CN)cc3)nc12,0.144
8,CCOc1cc(C(=O)NC2CCNCC2)ccc1Nc1ncc2scc(-c3ccccc3OC)c2n1,0.166
9,COP(=O)(Cc1ccc(Nc2ncc3scc(-c4ccccc4C(C)=O)c3n2)cc1)OC,1.08
10,CNC(=O)c1ccc(Nc2ncc3scc(-c4ccccc4OC)c3n2)cc1,0.0793
11,COc1ccccc1-c1csc2cnc(Nc3ccc(C(=O)NC4CCNCC4)c(C)c3)nc12,0.0257
12,COc1ccccc1-c1csc2cnc(Nc3ccc(C(=O)NC4CCNCC4)cc3C(F)(F)F)nc12,0.709
13,CNC(=O)c1cccc(-c2csc3cnc(Nc4ccc(CP(=O)(OC)OC)cc4)nc23)c1,0.324
14,COc1ccccc1-c1csc2cnc(Nc3ccc(NC(=O)[C@@H]4CCCNC4)cc3)nc12,0.199
15,COP(=O)(Cc1ccc(Nc2ncc3scc(-c4cccc(S(C)(=O)=O)c4)c3n2)cc1)OC,0.14
16,COP(=O)(Cc1ccc(Nc2ncc3scc(-c4cccc(C(C)=O)c4)c3n2)cc1)OC,0.351
